Source: ChEMBL document CHEMBL1141319, “Cinnamic ester derivatives from Oxalis pes-caprae (Bermuda buttercup)” (2007)
Active and inactive are the calls of the source. The rule behind the calls is not given here.

Experiments:
Lactuca sativa [1] = assay: Phytotoxicity against Lactuca sativa assessed as inhibition of seed germination relative to control; assay type: functional; parameters: concentration or dose not given beside the values
Summary of the method: (§1)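 Lettuce seeds (cv. Napoli V.F.), selected for uniformity, 25 per 50 mm dish on filter paper with 5 mL test solution in 10 mM MES pH 6. Tested at 10^-4 M, diluted to 10-5–10-7 M. Dishes sealed and kept at 25 °C in the dark, with germination counted daily for 5 days. Seedlings frozen at -20 °C before measuring. Four replicates with parallel controls; results given as % difference from control, Student's t test.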

Lactuca sativa [2] = assay: Phytotoxicity against Lactuca sativa assessed as inhibition of root length at 0.1 mM relative to control; assay type: functional; parameters: scale not given: the % may be the effect or the level left; summary of the method: as §1
Lactuca sativa [3] = assay: Phytotoxicity against Lactuca sativa assessed as inhibition of root length upto 0.1 uM relative to control; assay type: functional, organism-based; summary of the method: as §1
Lactuca sativa [4] = assay: Phytotoxicity against Lactuca sativa assessed as inhibition of radical length at 0.1 uM to 0.1 mM relative to control; assay type: functional; parameters: scale not given: the % may be the effect or the level left; summary of the method: as §1
Lactuca sativa [5] = assay: Phytotoxicity against Lactuca sativa assessed as inhibition of shoot length at 0.1 uM to 0.1 mM relative to control; assay type: functional; parameters: scale not given: the % may be the effect or the level left; summary of the method: as §1
Lactuca sativa [6] = assay: Phytotoxicity against Lactuca sativa assessed as inhibition of seed germination at 1 to 10 nM relative to control; assay type: functional, organism-based
Lactuca sativa [7] = assay: Phytotoxicity against Lactuca sativa assessed as inhibition of shoot length at 1 to 10 nM relative to control; assay type: functional, organism-based
Lactuca sativa [8] = assay: Phytotoxicity against Lactuca sativa assessed as inhibition of shoot length at 100 uM relative to control; assay type: functional; parameters: scale not given: the % may be the effect or the level left; summary of the method: as §1

| Compound | Activity (Lactuca sativa [1]) [%] | Activity (Lactuca sativa [2]) | Activity (Lactuca sativa [3]) | Activity (Lactuca sativa [4]) [%] | Activity (Lactuca sativa [5]) [%] | Activity (Lactuca sativa [6]) | Activity (Lactuca sativa [7]) | Activity (Lactuca sativa [8]) [%] |
| --- | --- | --- | --- | --- | --- | --- | --- | --- |
| O=C(/C=C/c1ccc(O)c(O)c1)OCCO | 10 | >=80% | Active | 100 | 100 | inactive | inactive | 100 |
| COc1cc(/C=C/C(=O)OCCOC(C)=O)cc(OC)c1OC | 10 | >=80% | – | – | – | – | – | 60 |
| COc1cc(/C=C/C(=O)OCCO)cc(OC)c1OC | 10 | – | – | – | – | – | – | 30 |
| COc1cccc(OC(=O)/C=C/c2cc(OC)c(OC)c(OC)c2)c1 | 10 | – | – | – | – | – | – | 60 |
| COc1cc(/C=C/C(=O)Oc2cccc(O)c2)cc(OC)c1O | 10 | >=80% | – | – | – | – | – | 60 |
| COc1cc(/C=C/C(=O)OCCO)cc(OC)c1O | 10 | – | – | – | – | – | – | 30 |
| COc1cc(/C=C/C(=O)Oc2cccc(O)c2)cc(OC)c1OC | 10 | >=80% | – | – | – | – | – | 60 |
